# Data from the RNAGym collection of RNA variant scans (doi:10.1126/science.aae0568).
# This sample holds only a part of the variants without activity.
# B1: tRNA (parent)
# chain: GUUCCGUUGGCGUAAUGGUAACGCGUCUCCCUCCUAAGGAGAAGACUGCGGGUUCGAGUCCCGUACGGAACG
# Variants of: B1
# Assay: yeast fitness relative to wild type (ratio to wild type); higher = fitter; tRNA-Arg(CCU), competitive growth, 37 C, YPD
# Method in brief: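 The tRNA-Arg(CCU) gene variants were made by chemical synthesis with a 3% per-site mutation rate at 69 sites and inserted at the native genomic locus of Saccharomyces cerevisiae. After pooling, the strains were competed in YPD at 37°C for 24 hours in six parallel replicates. Gene amplicons from the start population and each end population were read by 100-nucleotide paired-end sequencing, and Darwinian fitness relative to wild type was taken from genotype frequency changes. Genotypes needed ≥ 100 starting reads, and estimates < 0.5 were set to 0.5.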
row,Variant,yeast fitness
1,C5U A21C G44C C46U,0.532
2,C5U A36G C55G C66G,≤ 0.5
3,C5U C29A C62A,≤ 0.5
4,C5U A45U C49A,0.696
5,C5U A15U C29U C31U C34U C55U,≤ 0.5
6,G6A A14U C61U,≤ 0.5
7,C5U U16G A20C A21G C30U,≤ 0.5
8,C5U C29A C31A U54A,≤ 0.5
9,C5U A40G A45U,0.638
10,C5U A21G C29U C31A G51C,≤ 0.5
11,C5U C30G C61A,≤ 0.5
12,C5U G10A A14C,0.6
13,C5U U19C C24A U28A,≤ 0.5
14,C5U G12C U13A,≤ 0.5
15,C5U G44A U64G,0.532
16,C5U C31U,1.03
17,C5U C31A,0.688
18,C5U A21C C31G G68C,≤ 0.5
19,C5U U26C A69C,0.655
20,C5U U32A C66U,0.578
21,C5U U19A C30A A42C U64C,≤ 0.5
22,G6A A14G A42G,0.549
23,C5U A15G,0.912
24,G6A A21C U47A G56A,≤ 0.5

row,Variant,yeast fitness
1,C5U A21U A57U C60A,≤ 0.5
2,G6A A36C A37G G52A,≤ 0.5
3,C5U A21C G44C,0.529
4,C5U C11U A14U,0.57
5,C5U A43G C49G A69C,≤ 0.5
6,G6A A14U C34A A70G,≤ 0.5
7,C5U U7A C62A,≤ 0.5
8,C5U U13C U19A A21U C24A U54C U59C A69G,0.524
9,C5U C31A A45C,0.681
10,C5U G38C,0.719
11,G6A A14U,0.663
12,G6A A14C,0.674
13,C5U U47A G68C,0.534
14,C5U U28A C30G,≤ 0.5
15,C5U A21G A42U U54G,0.533
16,C5U U7G G9A C31G A36G,≤ 0.5
17,G6A A36U C66U,0.536
18,C5U C24U A36G,0.791
19,C5U G10C C27G U28C G39C C46G A69U,≤ 0.5
20,C5U G10A U13A A15G G50C A57G,≤ 0.5
21,C5U C31G C33U,0.522
22,C5U A20C C29A,0.666
23,C5U G17C C30A G50A C66G,≤ 0.5
24,G6A A20G C30G U35A G50A A65C,0.517

row,Variant,yeast fitness
1,C5U C27U A45U C60G,≤ 0.5
2,C5U U35A G44A,0.558
3,C5U U13G A42U,0.627
4,C5U C34G C61U C66U,≤ 0.5
5,C5U U16C A40G A43G G63C A69G,≤ 0.5
6,C5U C22G C46A C60G,≤ 0.5
7,C5U U7G C24U C34G A37C A42U C66U,≤ 0.5
8,C5U C11A C24A U28G,0.63
9,C5U G9C C34U C60G,≤ 0.5
10,C5U A15G A20U A42G G63C,0.65
11,C5U U16A C24U C66G,≤ 0.5
12,C5U C24A U26C A40G G56A,≤ 0.5
13,C5U U8C A20G C30A C61A,0.649
14,C5U C24U G41C A70C,≤ 0.5
15,C5U A14U U16A C66U,0.511
16,G6A A14C A37U,0.689
17,C5U C27A A42U C49G,0.763
18,G6A A21G C24G A37U,≤ 0.5
19,C5U A21U A36U A65G,≤ 0.5
20,G6A A21G C55U C66U,≤ 0.5
21,C5U U35G A45U A57C,≤ 0.5
22,C5U G39A U53A,≤ 0.5
23,C5U C22A A36U,0.828
24,C5U U19C C24A U28A C46G C62U A70U,≤ 0.5

row,Variant,yeast fitness
1,C5U G18C C22A G51C,0.562
2,C5U A45C C61G,0.536
3,C5U C11A,0.586
4,C5U C30A,0.889
5,C5U C11U A15G U53A A65G,≤ 0.5
6,C5U U28A G41A C62U,≤ 0.5
7,C5U C66G,0.779
8,C5U C66A,0.729
9,G6A A14G C22G U35G A40C A70G,≤ 0.5
10,G6A A40U,0.823
11,C5U G18C G52C,≤ 0.5
12,C5U U47C,0.96
13,C5U A21U C30G G52A A70U,0.534
14,C5U A43G A69C,0.72
15,C5U C55A,0.668
16,G6A A15C G39A A65G,≤ 0.5
17,G6A A15C A20U A57U,≤ 0.5
18,C5U G56A C61A,≤ 0.5
19,C5U U35A A45C,0.602
20,G6A A14G U35C A36G A45U,≤ 0.5
21,C5U C24U,0.99
22,C5U C55G C61A,≤ 0.5
23,C5U G17C C24G G38C,0.609
24,G6A A20C G39C C60G C61G,≤ 0.5

row,Variant,yeast fitness
1,C5U U8A G18A A69C,≤ 0.5
2,G6A A20C C29A G44C,≤ 0.5
3,C5U C11A G50C,0.598
4,C5U C27U C34U G44A,0.547
5,C5U C30G C55G,≤ 0.5
6,C5U U28C A45C,0.672
7,C5U C11A C66G,0.613
8,C5U C34A,0.631
9,C5U U28A C34U G41A,≤ 0.5
10,G6A A14U A20C U28C C46U G58A,≤ 0.5
11,C5U G9A U54C C61G,0.673
12,C5U U13A C61U,0.624
13,C5U A20C U32C A40U G50A G52A,≤ 0.5
14,C5U C11G A15U U32A U35G C55A C61G,≤ 0.5
15,C5U G18A C30A G58A,≤ 0.5
16,C5U G51C,0.691
17,C5U A21U C30G G56A C66A,≤ 0.5
18,G6A A20C C31U C33G,≤ 0.5
19,C5U U7C U13G A36C C46U,0.757
20,C5U U32A A43G,≤ 0.5
21,C5U G39C C46U C49U G56A G68C,0.669
22,C5U A37G,0.795
23,C5U A57U,0.663
24,C5U A37G C62G G68C,≤ 0.5

row,Variant,yeast fitness
1,C5U C27A C33G A45C G50C G58A,0.514
2,C5U C22G C29A A45U G58C,≤ 0.5
3,C5U U26A,0.915
4,C5U U26G,0.969
5,C5U G18A A37C C61U,≤ 0.5
6,C5U A21G U28C A36G C55A,≤ 0.5
7,C5U U7A U35A A36U A45U,≤ 0.5
8,G6A A20U G52C,≤ 0.5
9,C5U C22U C27U C33U,≤ 0.5
10,G6A A21C U47A G68A,≤ 0.5
11,C5U C22A C31U G68C,≤ 0.5
12,C5U G23A U54C,≤ 0.5
13,C5U U7C A40C C66U,≤ 0.5
14,C5U U7A U35A A36U A45U C60G,≤ 0.5
15,C5U A45G G67A,0.743
16,C5U C30G A36U G51A G52A,0.524
17,C5U C24G C62G G68C,≤ 0.5
18,C5U C22G C29A,0.585
19,C5U A21G A42U G58A C66U,0.706
20,C5U A21G A42C,0.761
21,C5U A21G A42U,0.908
22,G6A A14U C22U A37G,≤ 0.5
23,C5U G68C A69U,≤ 0.5
24,C5U A37C C46U U53C,≤ 0.5

row,Variant,yeast fitness
1,C5U C22U A37C C55A A69U,≤ 0.5
2,C5U U13G C33A A37C A70G,≤ 0.5
3,C5U U13A A43C C46G,0.627
4,G6A A15U G18C G23C A43G C60U,≤ 0.5
5,C5U C31U C61G,0.549
6,C5U U35C,0.811
7,C5U U8C A20G C30A C61A G67U,≤ 0.5
8,C5U U7C C31A G39A,≤ 0.5
9,C5U U13G C61U,0.726
10,C5U G6C G39A A45U C46G,0.626
11,C5U A21U U32A A40U,0.634
12,C5U U16G C34A U53C C60U,≤ 0.5
13,C5U U13G C33A A37C,0.555
14,C5U G18C C22U G50A U54C,≤ 0.5
15,C5U U35G U47A G48A,≤ 0.5
16,G6A A21U U26G A70C,0.569
17,C5U G6A C66U,0.975
18,C5U C34U C55G,≤ 0.5
19,C5U C29A G39C G50A G63A A69C,≤ 0.5
20,C5U C49A C60G,0.754
21,C5U A21U U32G,≤ 0.5
22,C5U G38C C60U,≤ 0.5
23,C5U C31G C49U C61G,≤ 0.5
